Laboratory results as given in ChEMBL document CHEMBL5678814, “Novel Mps1 Kinase Inhibitors with Potent Antitumor Activity” (Mol Cancer Ther, 2016).

Columns and labels:
U2OS = assay: Antiproliferative activity against human U2OS cells assessed as cell growth inhibition incubated for 96 hrs by MTS assay; assay type: functional, cell-based
[1] = biological target: Mitogen-activated protein kinase 8 (Homo sapiens, UniProt P45983); assay: Binding affinity to JNK1 (unknown origin) assessed as dissociation constant
Mitogen-activated protein kinase 8, sequence (P45983 whole entry): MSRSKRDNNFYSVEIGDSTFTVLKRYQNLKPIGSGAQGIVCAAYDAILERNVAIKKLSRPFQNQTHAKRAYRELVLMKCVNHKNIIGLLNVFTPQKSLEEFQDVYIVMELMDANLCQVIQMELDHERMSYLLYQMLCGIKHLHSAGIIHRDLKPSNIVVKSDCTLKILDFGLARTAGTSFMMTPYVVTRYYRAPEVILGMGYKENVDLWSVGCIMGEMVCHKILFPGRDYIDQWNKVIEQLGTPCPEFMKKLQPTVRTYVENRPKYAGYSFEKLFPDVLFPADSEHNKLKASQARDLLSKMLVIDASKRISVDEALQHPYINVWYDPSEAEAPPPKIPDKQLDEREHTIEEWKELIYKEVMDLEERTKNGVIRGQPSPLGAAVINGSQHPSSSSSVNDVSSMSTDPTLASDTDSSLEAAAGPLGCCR

Malme-3M = assay: Antiproliferative activity against human Malme-3M cells assessed as cell growth inhibition incubated for 96 hrs by crystal violet staining
COLO-829 = assay: Antiproliferative activity against human COLO-829 cells assessed as cell growth inhibition incubated for 96 hrs by crystal violet staining; details: COLO-829, 96 h
[2] = Antiproliferative activity against human JMSU-1 cells assessed as cell growth inhibition incubated for 96 hrs by MTS assay; assay type: functional, cell-based; details: JMSU-1, 96 h
RD = assay: Antiproliferative activity against human RD cells assessed as cell growth inhibition incubated for 96 hrs by MTS assay; assay type: functional, cell-based
LAPC4 = assay: Antiproliferative activity against human LAPC4 cells assessed as cell growth inhibition incubated for 96 hrs by MTS assay; assay type: functional, cell-based; details: LAPC4, 96 h
MIA PaCa-2 = assay: Antiproliferative activity against human MIA PaCa-2 cells assessed as cell growth inhibition incubated for 96 hrs by crystal violet staining; details: MIA PaCa-2, 96 h
SiHa = assay: Antiproliferative activity against human SiHa cells assessed as cell growth inhibition incubated for 96 hrs by crystal violet staining
[3] = Antiproliferative activity against human A2780cis cells assessed as cell growth inhibition incubated for 96 hrs by crystal violet staining
JJN-3 = assay: Antiproliferative activity against human JJN-3 cells assessed as cell growth inhibition incubated for 96 hrs by crystal violet staining; details: JJN-3, 96 h
[4] = Antiproliferative activity against human OUMS-23 cells assessed as cell growth inhibition incubated for 96 hrs by crystal violet staining; details: OUMS-23, 96 h
L-363 = assay: Antiproliferative activity against human L-363 cells assessed as cell growth inhibition incubated for 96 hrs by crystal violet staining; details: L-363, 96 h
[5] = Clearance in male Wistar rat blood at 0.5 mg/kg, iv measured after 24 hrs by LC/-MS/MS analysis; assay type: ADME, organism-based
[6] = Oral bioavailability in female NMRI mouse plasma at 1 mg/kg measured after 24 hrs by LC/-MS/MS analysis
NCI-H1650 = assay: Antiproliferative activity against human NCI-H1650 cells assessed as cell growth inhibition incubated for 96 hrs by crystal violet staining; details: NCI-H1650, 96 h
A-375 = assay: Antiproliferative activity against human A-375 cells assessed as cell growth inhibition incubated for 96 hrs by crystal violet staining; details: A-375, 96 h
Rh41 = assay: Antiproliferative activity against human Rh41 cells assessed as cell growth inhibition incubated for 96 hrs by MTS assay; assay type: functional, cell-based; details: Rh41, 96 h
Misshapen-like kinase 1 = Misshapen-like kinase 1 (Homo sapiens, UniProt Q8N4C8); assay: Binding affinity to MINK (unknown origin) assessed as dissociation constant
Misshapen-like kinase 1, sequence (Q8N4C8 whole entry): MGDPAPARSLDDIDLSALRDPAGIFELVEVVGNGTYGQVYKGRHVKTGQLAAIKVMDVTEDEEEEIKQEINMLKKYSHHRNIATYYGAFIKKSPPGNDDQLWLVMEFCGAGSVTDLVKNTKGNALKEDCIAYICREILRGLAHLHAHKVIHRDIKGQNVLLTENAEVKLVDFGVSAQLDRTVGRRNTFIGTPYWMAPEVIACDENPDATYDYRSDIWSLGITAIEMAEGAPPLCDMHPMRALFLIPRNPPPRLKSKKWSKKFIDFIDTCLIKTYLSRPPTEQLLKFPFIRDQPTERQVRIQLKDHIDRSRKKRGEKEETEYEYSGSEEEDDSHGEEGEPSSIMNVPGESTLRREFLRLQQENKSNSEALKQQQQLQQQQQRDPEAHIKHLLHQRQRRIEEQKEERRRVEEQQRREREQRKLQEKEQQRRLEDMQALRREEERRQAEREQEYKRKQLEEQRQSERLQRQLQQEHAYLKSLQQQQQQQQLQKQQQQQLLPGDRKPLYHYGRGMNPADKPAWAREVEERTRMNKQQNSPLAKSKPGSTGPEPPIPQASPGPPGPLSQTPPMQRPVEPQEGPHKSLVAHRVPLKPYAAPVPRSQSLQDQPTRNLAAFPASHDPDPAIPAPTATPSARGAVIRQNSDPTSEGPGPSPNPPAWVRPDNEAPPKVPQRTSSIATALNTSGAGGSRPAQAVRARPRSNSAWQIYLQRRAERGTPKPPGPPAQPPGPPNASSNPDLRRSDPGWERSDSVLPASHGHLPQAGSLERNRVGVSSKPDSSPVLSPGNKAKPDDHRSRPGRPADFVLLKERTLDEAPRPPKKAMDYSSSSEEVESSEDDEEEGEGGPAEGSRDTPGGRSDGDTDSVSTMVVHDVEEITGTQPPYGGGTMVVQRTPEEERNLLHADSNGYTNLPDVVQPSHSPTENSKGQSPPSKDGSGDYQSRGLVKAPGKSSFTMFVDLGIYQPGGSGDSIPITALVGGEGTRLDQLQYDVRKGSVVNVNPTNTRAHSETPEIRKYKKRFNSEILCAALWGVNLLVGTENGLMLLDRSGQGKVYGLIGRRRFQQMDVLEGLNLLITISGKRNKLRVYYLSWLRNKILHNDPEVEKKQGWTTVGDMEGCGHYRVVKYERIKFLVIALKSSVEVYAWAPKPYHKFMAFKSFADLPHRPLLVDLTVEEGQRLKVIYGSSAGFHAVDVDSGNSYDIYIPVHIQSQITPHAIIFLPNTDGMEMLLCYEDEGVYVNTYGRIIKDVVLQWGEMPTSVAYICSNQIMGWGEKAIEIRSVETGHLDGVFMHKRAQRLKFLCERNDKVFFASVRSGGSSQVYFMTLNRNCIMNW

SK-BR-3 = assay: Antiproliferative activity against human SK-BR-3 cells assessed as cell growth inhibition incubated for 96 hrs by crystal violet staining; details: SK-BR-3, 96 h
HCT-116 = assay: Antiproliferative activity against human TP53 wildtype HCT-116 cells assessed as cell growth inhibition incubated for 96 hrs by crystal violet staining; details: HCT-116, 96 h
[7] = Half life in male Wistar rat plasma at 0.5 mg/kg, iv measured after 24 hrs by LC/-MS/MS analysis; assay type: ADME, organism-based
[8] = Half life in male CD1 mouse plasma at 0.5 mg/kg, iv measured after 24 hrs by LC/-MS/MS analysis; assay type: ADME, organism-based
Outline: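 Male CD1 mice received a single iv bolus of 0.5 mg/kg in 1% DMSO/99% plasma. Plasma was sampled at 2, 5, 15, 30 and 45 min and at 1, 2, 4, 6, 8 and 24 h, precipitated with ice-cold acetonitrile (1:5), and supernatants were run by LC/MS-MS. Parameters were estimated from plasma concentration data, with AUC by the log-linear trapezoidal rule.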

NCI-H23 = assay: Antiproliferative activity against human NCI-H23 cells assessed as cell growth inhibition incubated for 96 hrs by crystal violet staining; details: NCI-H23, 96 h
[9] = Tmax in female NMRI mouse plasma at 1 mg/kg, po measured after 24 hrs by LC/-MS/MS analysis
[10] = biological target: Mitogen-activated protein kinase kinase kinase kinase 1 (Homo sapiens, UniProt Q92918); assay: Binding affinity to HPK1 (unknown origin) assessed as dissociation constant
Mitogen-activated protein kinase kinase kinase kinase 1, sequence (Q92918 whole entry): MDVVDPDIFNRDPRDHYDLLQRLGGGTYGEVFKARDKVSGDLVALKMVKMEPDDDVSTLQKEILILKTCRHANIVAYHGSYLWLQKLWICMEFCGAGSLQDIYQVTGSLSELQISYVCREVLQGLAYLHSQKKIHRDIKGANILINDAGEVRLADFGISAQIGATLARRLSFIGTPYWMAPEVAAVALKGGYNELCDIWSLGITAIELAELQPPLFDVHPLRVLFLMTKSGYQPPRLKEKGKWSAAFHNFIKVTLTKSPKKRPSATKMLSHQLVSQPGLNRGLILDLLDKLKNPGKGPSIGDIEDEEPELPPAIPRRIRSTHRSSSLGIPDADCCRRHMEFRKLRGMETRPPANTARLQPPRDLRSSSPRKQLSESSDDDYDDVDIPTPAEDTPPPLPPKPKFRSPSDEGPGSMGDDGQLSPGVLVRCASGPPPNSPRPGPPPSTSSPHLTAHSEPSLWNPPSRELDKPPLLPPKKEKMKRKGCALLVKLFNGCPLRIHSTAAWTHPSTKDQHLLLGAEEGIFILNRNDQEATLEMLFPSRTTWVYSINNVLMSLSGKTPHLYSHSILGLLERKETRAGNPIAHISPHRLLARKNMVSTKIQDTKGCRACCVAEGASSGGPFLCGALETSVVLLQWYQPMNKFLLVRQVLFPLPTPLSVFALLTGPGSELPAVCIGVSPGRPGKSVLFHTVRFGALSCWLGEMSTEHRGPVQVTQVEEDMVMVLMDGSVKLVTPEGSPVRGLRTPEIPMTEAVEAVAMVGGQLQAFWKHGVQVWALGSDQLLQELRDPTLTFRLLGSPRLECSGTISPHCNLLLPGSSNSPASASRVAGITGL

RPMI-7951 = assay: Antiproliferative activity against human RPMI-7951 cells assessed as cell growth inhibition incubated for 96 hrs by crystal violet staining; details: RPMI-7951, 96 h
[11] = biological target: Mitogen-activated protein kinase 10 (Homo sapiens, UniProt P53779); assay: Binding affinity to JNK3 (unknown origin) assessed as dissociation constant
Mitogen-activated protein kinase 10, sequence (P53779 whole entry): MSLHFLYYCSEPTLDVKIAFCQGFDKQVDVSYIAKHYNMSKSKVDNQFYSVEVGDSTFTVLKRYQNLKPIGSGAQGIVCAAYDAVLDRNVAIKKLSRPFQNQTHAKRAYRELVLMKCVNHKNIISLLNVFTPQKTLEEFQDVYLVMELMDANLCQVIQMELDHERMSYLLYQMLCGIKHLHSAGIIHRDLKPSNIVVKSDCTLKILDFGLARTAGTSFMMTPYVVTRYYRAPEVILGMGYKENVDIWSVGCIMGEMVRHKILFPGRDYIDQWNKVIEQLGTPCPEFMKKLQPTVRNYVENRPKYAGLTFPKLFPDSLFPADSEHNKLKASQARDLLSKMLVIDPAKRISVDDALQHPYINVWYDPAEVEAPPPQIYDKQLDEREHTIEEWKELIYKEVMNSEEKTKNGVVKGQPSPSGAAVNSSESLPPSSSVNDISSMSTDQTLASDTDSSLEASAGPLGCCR

[12] = Antiproliferative activity against human NCI-H2110 cells assessed as cell growth inhibition incubated for 96 hrs by crystal violet staining; details: NCI-H2110, 96 h
SK-N-AS = assay: Antiproliferative activity against human SK-N-AS cells assessed as cell growth inhibition incubated for 96 hrs by crystal violet staining
Caco-2 = assay: Antiproliferative activity against human Caco-2 cells assessed as cell growth inhibition incubated for 96 hrs by crystal violet staining; details: Caco-2, 96 h
NCI-H661 = assay: Antiproliferative activity against human NCI-H661 cells assessed as cell growth inhibition incubated for 96 hrs by MTS assay; assay type: functional, cell-based; details: NCI-H661, 96 h
SJRH30 = assay: Antiproliferative activity against human Rh30 cells assessed as cell growth inhibition incubated for 96 hrs by MTS assay; assay type: functional, cell-based; details: SJRH30, 96 h
Caov-3 cell line = assay: Antiproliferative activity against human Caov-3 cell line assessed as cell growth inhibition incubated for 96 hrs by crystal violet staining; details: Caov-3, 96 h
NCI-H292 = assay: Antiproliferative activity against human NCI-H292 cells assessed as cell growth inhibition incubated for 96 hrs by crystal violet staining; details: NCI-H292, 96 h

Question: Which IC50 (U2OS) does the source give for `COc1cc(S(C)(=O)=O)ccc1Nc1nc2ccc(-c3ccc(NC(=O)[C@H](C)c4ccc(F)cc4)cc3)cn2n1` [BAY-1161909] here?
Answer: 550 nM

Question: And the Kd [1]?
Answer: 240 nM

Question: What about the IC50 (Malme-3M) of the same compound?
Answer: 200 nM

Question: What about the IC50 (COLO-829) of the same compound?
Answer: 300 nM

Question: And the IC50 [2]?
Answer: 89 nM

Question: What about the IC50 (RD) of the same compound?
Answer: 260 nM

Question: And the IC50 (LAPC4)?
Answer: 130 nM

Question: What about the IC50 (MIA PaCa-2) of the same compound?
Answer: 1000 nM

Question: What about the IC50 (SiHa) of the same compound?
Answer: 610 nM

Question: And the IC50 [3]?
Answer: 60 nM

Question: And the IC50 (JJN-3)?
Answer: 100 nM

Question: And the IC50 [4]?
Answer: > 3000 nM

Question: What about the IC50 (L-363) of the same compound?
Answer: 32 nM

Question: And the clearance [5]?
Answer: 3.17 mL/min/kg

Question: And the bioavailability [6]?
Answer: 59%

Question: And the IC50 (NCI-H1650)?
Answer: 130 nM

Question: What about the IC50 (A-375) of the same compound?
Answer: 100 nM

Question: And the IC50 (Rh41)?
Answer: 150 nM

Question: And the Kd (Misshapen-like kinase 1)?
Answer: 40000 nM

Question: And the IC50 (SK-BR-3)?
Answer: > 3000 nM

Question: And the IC50 (HCT-116)?
Answer: 42 nM

Question: And the half-life [7]?
Answer: 14 h

Question: And the half-life [8]?
Answer: 4.9 h

Question: And the IC50 (NCI-H23)?
Answer: 91 nM

Question: And the Tmax [9]?
Answer: 4 h

Question: What about the Kd [10] of the same compound?
Answer: 40000 nM

Question: And the IC50 (RPMI-7951)?
Answer: 280 nM

Question: And the Kd [11]?
Answer: 96 nM

Question: What about the IC50 [12] of the same compound?
Answer: 280 nM

Question: And the IC50 (SK-N-AS)?
Answer: 97 nM

Question: What about the IC50 (Caco-2) of the same compound?
Answer: 1800 nM

Question: And the IC50 (NCI-H661)?
Answer: 260 nM

Question: And the IC50 (SJRH30)?
Answer: 450 nM

Question: What about the IC50 (Caov-3 cell line) of the same compound?
Answer: 98 nM

Question: What about the IC50 (NCI-H292) of the same compound?
Answer: 190 nM
